The M2OR odorant receptor database

Tests used:
Conditions in all cases: stereoisomer not certain
UniProt Q8VFP5 = molecular target: T1, UniProt Q8VFP5
T1 sequence (whole entry): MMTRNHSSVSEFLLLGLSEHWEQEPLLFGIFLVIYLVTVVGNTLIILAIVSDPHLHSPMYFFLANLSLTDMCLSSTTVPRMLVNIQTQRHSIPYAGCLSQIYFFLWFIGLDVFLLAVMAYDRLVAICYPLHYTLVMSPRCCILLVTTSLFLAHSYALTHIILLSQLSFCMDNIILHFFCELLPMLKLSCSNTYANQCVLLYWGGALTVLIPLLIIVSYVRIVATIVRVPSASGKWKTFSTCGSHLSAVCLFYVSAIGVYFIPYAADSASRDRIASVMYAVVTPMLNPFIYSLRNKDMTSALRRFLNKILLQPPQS
Method in brief: (§1)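 Assay methods differ from source to source, frequently being transient luciferase assays in mammalian cell lines. For each receptor–molecule pair, the label responsive (active) applies when the original authors judged the measured signal statistically different from baseline, and non-responsive (inactive) applies otherwise.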

UniProt Q8VFZ6 = molecular target: T2, UniProt Q8VFZ6
T2 sequence (whole entry): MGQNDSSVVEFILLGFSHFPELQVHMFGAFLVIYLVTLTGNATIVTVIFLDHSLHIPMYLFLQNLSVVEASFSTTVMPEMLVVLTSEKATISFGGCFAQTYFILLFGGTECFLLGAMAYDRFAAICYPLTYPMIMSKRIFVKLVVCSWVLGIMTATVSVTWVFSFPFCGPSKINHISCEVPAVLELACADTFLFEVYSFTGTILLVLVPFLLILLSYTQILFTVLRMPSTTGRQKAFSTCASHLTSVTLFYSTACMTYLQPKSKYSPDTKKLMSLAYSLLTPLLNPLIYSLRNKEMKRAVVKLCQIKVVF
Method in brief: as §1

UniProt Q8VG01 = molecular target: T3, UniProt Q8VG01
T3 sequence (whole entry): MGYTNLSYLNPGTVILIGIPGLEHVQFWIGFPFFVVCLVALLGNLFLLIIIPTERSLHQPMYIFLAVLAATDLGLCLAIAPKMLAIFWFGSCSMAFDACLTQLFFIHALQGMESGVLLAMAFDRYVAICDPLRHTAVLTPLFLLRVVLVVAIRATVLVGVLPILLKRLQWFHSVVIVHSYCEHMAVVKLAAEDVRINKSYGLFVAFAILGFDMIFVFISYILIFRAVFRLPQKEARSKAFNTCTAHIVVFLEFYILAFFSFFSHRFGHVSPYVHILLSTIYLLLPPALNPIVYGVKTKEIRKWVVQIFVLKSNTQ
Method in brief: as §1

UniProt Q8VG22 = molecular target: T4, UniProt Q8VG22
T4 sequence (whole entry): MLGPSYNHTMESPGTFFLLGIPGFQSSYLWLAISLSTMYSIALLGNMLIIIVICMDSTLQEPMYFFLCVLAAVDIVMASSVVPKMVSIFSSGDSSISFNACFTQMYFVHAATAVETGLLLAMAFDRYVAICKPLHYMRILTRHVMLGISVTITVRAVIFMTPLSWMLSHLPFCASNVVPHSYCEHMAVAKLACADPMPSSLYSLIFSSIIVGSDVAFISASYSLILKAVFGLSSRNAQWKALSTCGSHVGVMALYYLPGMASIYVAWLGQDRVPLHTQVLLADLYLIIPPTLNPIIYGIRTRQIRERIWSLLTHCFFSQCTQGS
Method in brief: as §1

UniProt Q8VG27 = molecular target: T5, UniProt Q8VG27
T5 sequence (whole entry): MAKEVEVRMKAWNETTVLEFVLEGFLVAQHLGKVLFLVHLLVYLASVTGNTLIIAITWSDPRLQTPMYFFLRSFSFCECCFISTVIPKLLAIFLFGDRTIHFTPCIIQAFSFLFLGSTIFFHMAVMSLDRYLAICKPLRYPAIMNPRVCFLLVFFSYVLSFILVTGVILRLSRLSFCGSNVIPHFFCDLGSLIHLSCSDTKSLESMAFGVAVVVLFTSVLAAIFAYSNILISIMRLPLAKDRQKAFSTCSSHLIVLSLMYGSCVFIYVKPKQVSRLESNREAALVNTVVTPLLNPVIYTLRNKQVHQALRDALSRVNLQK
Method in brief: as §1

UniProt Q8VG49 = molecular target: T6, UniProt Q8VG49
T6 sequence (whole entry): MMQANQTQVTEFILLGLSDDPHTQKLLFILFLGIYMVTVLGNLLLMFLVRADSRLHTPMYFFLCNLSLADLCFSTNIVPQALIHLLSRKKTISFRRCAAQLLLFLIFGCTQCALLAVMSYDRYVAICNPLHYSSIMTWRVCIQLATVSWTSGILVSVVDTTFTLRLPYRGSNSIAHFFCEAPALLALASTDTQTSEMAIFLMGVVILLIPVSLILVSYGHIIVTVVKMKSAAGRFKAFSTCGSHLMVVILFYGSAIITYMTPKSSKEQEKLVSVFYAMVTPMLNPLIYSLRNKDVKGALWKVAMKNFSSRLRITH
Method in brief: as §1

UniProt Q8VG53 = molecular target: T7, UniProt Q8VG53
T7 sequence (whole entry): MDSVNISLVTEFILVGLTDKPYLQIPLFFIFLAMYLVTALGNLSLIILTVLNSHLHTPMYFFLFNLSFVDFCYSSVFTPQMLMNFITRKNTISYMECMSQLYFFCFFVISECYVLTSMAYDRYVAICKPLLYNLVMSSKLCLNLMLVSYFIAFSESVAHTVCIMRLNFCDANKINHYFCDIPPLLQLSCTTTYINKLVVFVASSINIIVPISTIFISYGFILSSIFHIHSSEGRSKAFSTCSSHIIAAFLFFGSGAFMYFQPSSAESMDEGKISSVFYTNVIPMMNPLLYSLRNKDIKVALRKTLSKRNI
Method in brief: as §1

UniProt Q8VG64 = molecular target: T8, UniProt Q8VG64
T8 sequence (whole entry): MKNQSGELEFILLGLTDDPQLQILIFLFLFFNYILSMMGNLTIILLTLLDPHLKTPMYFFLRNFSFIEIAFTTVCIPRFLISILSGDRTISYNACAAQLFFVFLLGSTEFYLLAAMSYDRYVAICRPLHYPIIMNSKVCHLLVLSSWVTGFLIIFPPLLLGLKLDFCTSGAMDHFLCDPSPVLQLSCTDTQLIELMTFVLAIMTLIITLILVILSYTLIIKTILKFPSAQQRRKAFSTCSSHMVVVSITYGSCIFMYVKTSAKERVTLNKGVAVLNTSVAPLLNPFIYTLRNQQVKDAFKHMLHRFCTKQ
Method in brief: as §1

UniProt Q8VG77 = molecular target: T9, UniProt Q8VG77
T9 sequence (whole entry): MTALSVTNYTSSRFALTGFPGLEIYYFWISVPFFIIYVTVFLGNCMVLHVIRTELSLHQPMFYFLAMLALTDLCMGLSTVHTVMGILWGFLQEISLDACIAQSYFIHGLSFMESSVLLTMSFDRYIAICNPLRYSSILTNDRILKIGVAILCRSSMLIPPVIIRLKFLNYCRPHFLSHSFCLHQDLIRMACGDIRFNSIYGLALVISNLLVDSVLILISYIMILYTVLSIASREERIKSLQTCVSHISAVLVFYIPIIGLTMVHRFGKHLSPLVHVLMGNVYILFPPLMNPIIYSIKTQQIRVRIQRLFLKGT
Method in brief: as §1

UniProt Q8VG96 = molecular target: T10, UniProt Q8VG96
T10 sequence (whole entry): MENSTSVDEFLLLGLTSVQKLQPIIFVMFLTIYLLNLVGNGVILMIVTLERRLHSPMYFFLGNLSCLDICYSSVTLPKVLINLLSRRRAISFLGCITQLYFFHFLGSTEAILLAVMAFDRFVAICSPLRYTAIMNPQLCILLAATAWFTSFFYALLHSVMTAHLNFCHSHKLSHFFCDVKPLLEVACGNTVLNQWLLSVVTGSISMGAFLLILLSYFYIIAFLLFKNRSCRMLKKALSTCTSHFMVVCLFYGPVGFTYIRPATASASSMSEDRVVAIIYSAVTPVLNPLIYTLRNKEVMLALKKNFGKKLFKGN
Method in brief: as §1

UniProt Q8VGB9 = molecular target: T11, UniProt Q8VGB9
T11 sequence (whole entry): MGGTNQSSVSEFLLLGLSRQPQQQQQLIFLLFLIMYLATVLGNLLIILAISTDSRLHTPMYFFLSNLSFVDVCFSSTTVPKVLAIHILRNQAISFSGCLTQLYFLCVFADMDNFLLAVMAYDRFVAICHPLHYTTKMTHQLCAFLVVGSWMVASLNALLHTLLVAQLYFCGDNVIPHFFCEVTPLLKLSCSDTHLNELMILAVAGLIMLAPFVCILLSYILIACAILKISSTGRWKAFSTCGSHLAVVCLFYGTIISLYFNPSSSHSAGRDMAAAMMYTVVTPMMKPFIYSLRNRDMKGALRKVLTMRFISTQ
Method in brief: as §1

UniProt Q8VFQ6 = molecular target: UniProt Q8VFQ6
UniProt Q8VFQ6, sequence (Q8VFQ6 as listed by the source): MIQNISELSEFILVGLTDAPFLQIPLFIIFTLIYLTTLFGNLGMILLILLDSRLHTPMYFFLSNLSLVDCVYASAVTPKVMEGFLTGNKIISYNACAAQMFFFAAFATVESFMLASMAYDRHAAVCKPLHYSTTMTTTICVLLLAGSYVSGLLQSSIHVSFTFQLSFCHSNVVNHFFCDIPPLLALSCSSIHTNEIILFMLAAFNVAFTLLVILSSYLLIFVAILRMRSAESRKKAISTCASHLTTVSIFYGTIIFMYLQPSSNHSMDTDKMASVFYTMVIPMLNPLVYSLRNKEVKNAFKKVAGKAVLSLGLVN
Method in brief: as §1

UniProt Q8VG26 = molecular target: UniProt Q8VG26
UniProt Q8VG26, sequence (Q8VG26 as listed by the source): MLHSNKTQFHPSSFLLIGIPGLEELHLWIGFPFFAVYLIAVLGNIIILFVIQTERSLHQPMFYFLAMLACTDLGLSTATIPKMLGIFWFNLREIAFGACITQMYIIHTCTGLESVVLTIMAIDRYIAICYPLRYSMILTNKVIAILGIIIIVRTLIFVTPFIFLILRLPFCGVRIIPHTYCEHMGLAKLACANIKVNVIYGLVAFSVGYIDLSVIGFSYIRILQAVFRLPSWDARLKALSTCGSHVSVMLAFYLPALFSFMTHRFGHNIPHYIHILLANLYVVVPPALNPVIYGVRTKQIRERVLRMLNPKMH
Method in brief: as §1

UniProt Q8VG28 = molecular target: UniProt Q8VG28
UniProt Q8VG28, sequence (Q8VG28 as listed by the source): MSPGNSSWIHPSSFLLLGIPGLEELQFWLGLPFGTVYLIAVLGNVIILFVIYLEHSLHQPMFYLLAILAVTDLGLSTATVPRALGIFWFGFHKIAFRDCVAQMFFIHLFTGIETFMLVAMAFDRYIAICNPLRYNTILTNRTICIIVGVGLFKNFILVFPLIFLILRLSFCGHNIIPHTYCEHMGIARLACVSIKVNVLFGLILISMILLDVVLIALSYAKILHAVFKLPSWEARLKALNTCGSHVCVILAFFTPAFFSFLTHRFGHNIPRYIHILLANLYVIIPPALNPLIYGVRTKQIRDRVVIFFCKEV
Method in brief: as §1

Measured: odorant receptor agonist call

CCCCCC(=O)CC
not listed: UniProt Q8VFQ6 | UniProt Q8VG26 | UniProt Q8VG28
inactive: all other assays above

CCCCC(C)=O
active: UniProt Q8VGB9
not listed: UniProt Q8VFQ6 | UniProt Q8VG26 | UniProt Q8VG28
inactive: all other assays above

C=C(C)C1CCC(C)C(=O)C1 (stereo not drawn)
active: UniProt Q8VG22
not listed: UniProt Q8VFQ6 | UniProt Q8VG26 | UniProt Q8VG28
inactive: all other assays above

O=C1CCOc2ccccc21
active: UniProt Q8VG22
not listed: UniProt Q8VG26 | UniProt Q8VG28
inactive: all other assays above

CCC(=O)C(=O)CC
active: UniProt Q8VG22 | UniProt Q8VGB9
not listed: UniProt Q8VFQ6 | UniProt Q8VG26 | UniProt Q8VG28
inactive: all other assays above

CC12CCC(CC1=O)C2(C)C (stereo not drawn)
not listed: UniProt Q8VFQ6 | UniProt Q8VG26 | UniProt Q8VG28
inactive: all other assays above

CC(=O)Oc1ccccc1
active: UniProt Q8VG22 | UniProt Q8VG96
not listed: UniProt Q8VFQ6 | UniProt Q8VG26 | UniProt Q8VG28
inactive: all other assays above

CCCCCCCCCS
active: UniProt Q8VFZ6 | UniProt Q8VG49
not listed: UniProt Q8VFQ6 | UniProt Q8VG26 | UniProt Q8VG28
inactive: all other assays above

CCCCCC=O
active: UniProt Q8VG77
not listed: UniProt Q8VFQ6 | UniProt Q8VG26 | UniProt Q8VG28
inactive: all other assays above

CCCCCC1=C(C)CCC1=O
active: UniProt Q8VG22
not listed: UniProt Q8VFQ6 | UniProt Q8VG26 | UniProt Q8VG28
inactive: all other assays above

CCCCC(=O)O
not listed: UniProt Q8VFQ6
inactive: all other assays above

C=CCOC(=O)CCCCCC
not listed: UniProt Q8VFQ6 | UniProt Q8VG26 | UniProt Q8VG28
inactive: all other assays above

CCCCCCOC(C)=O
not listed: UniProt Q8VFQ6 | UniProt Q8VG26 | UniProt Q8VG28
inactive: all other assays above

CCCCCCO
active: UniProt Q8VG22 | UniProt Q8VGB9
not listed: UniProt Q8VFQ6
inactive: all other assays above

CCCCOC=O
not listed: UniProt Q8VFQ6 | UniProt Q8VG26 | UniProt Q8VG28
inactive: all other assays above

CCCCCCCCO
active: UniProt Q8VFZ6
not listed: UniProt Q8VFQ6
inactive: all other assays above

CCCCCCCCC(=O)O
active: UniProt Q8VG49
not listed: UniProt Q8VFQ6 | UniProt Q8VG28
inactive: all other assays above

CCCCCCCCCO
not listed: UniProt Q8VFQ6
inactive: all other assays above
